Data on 18 molecules can be found in ChEMBL document CHEMBL1158783, “Neoflavonoids and related constituents from Nepalese propolis and their nitric oxide production inhibitory activity” (J Nat Prod, 2005).

SMILES strings stand for the structures.

For the first data set, the system named is J774.1. As to the kind of experiment: Inhibition of LPS-induced NO production in mouse J774.1 cells after 24 hrs by Griess reagent assay. Type of data set: functional, cell-based. Particulars: J774.1, 24 h; call rule not given here. In a few lines: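 J774.1 cells grown in RPMI 1640 with penicillin G, streptomycin and 10% FCS, seeded at 1 × 10⁵ cells/well and left to adhere for 2 h at 37 °C, 5% CO₂. Fresh medium with LPS (10 µg/mL) plus compound was then added for 24 h. Supernatant nitrite was read with Griess reagent (10 min, room temperature, A550), medium-blank corrected, and compared with an LPS-only control. IC50 taken from the mean of four determinations.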
On the technique in general: Nitrite, measured by Griess reagent, commonly stands in for NO production.
Broadly, the IC50 is the concentration that gives 50% inhibition. Higher therefore signals weaker potency. Molecule `COc1ccc2c(c1O)O[C@@H]1c3ccc(O)cc3OC[C@H]21` came in with an IC50 of 3.4 µM.

With `COc1ccc2c(c1)O[C@H]1c3ccc(O)c(O)c3OC[C@@H]21`, half-maximal inhibition (IC50) was put at 5.4 µM. In the case of `C=C[C@H](C1=CC(=O)C(OC)=CC1=O)c1ccccc1`, inhibition was half-maximal at 10.2 µM (IC50). On the same count and under the same terms, in the case of `C=C[C@@H](c1ccccc1)c1ccc(O)c(O)c1` it was 8.4 µM; in that of `C=C[C@@H](c1ccccc1)[C@@H]1C[C@@H](O)[C@@H](OC)C[C@@H]1O`, 100 µM; in that of `C=CC(c1ccccc1)[C@@H]1C[C@@H](O)C=CC1=O` (stereo not given in full), 0.5 µM. On the same count and under the same terms, in the case of `C=CC(c1ccccc1)[C@H]1C[C@@H](O)C=CC1=O` (stereo not given in full) it was 0.5 µM; in that of `C=C[C@@H](c1ccccc1)[C@@H]1C[C@@H](O)[C@@H](OC)CC1=O`, 13.2 µM; in that of `C=C[C@H](c1ccccc1)[C@@H]1C[C@@H](O)[C@@H](OC)CC1=O`, 9.6 µM.

Take `C=CC(c1ccccc1)[C@H]1C[C@@H](O)C[C@@H](OC)C1=O` (stereo not given in full): the IC50 was 2.3 µM. `C=C[C@@H](c1ccccc1)c1ccc(O)cc1O` registered an IC50 of 5.5 µM. Compared with the last molecule, the IC50 is about 2.4-fold higher.

Molecule `COC1=CC(=O)CCC1(O)C/C=C/c1ccccc1` (stereo not given) returned an IC50 of 19.2 µM. Compared with the last molecule, the IC50 is about 3.5-fold higher. On the same count and under the same terms, in the case of `C=CC(c1ccccc1)[C@@H]1C[C@H](O)C(OC)=CC1=O` (stereo not given in full) it was 48.5 µM; in that of `C=CC(c1ccccc1)[C@H]1C[C@@H](O)[C@@H](OC)CC1=O` (stereo not given in full), 9.6 µM; in that of `O=C(/C=C/c1ccc(O)c(O)c1)OCCc1ccccc1` [CAFFEIC ACID PHENETHYL ESTER], 4.8 µM.

As for `COc1cc(O)c(C(=O)c2ccccc2)cc1O` [CEAROIN], it took 15.4 µM to reach half-maximal inhibition (IC50). On the same count and under the same terms, in the case of `O=C(/C=C/c1ccc(O)cc1)c1ccc(O)cc1O` [ISOLIQUIRITIGENIN] it was 29.3 µM; in that of `C=CC(c1ccccc1)c1cc(O)c(OC)cc1O` (stereo not given) [OBTUSAQUINOL], 6.3 µM.

Tested on in a further data set: not listed separately
In words: Cytotoxicity against mouse J774.1 cells at > 50 uM by MTT assay. Type of data set: cell-based.
Settings: not given
Background: Tetrazolium assays rely on reduction of a dye to a coloured formazan, in cell work by metabolically active cells.
Take `C=CC(c1ccccc1)[C@@H]1C[C@@H](O)C=CC1=O` (stereo not given in full): the result was Active. Same read-out and setting: next, `C=CC(c1ccccc1)[C@H]1C[C@@H](O)C=CC1=O` (stereo not given in full): “Active”.
